One experiment deals with CCRF-CEM. In words: The compound is evaluated for the cytotoxic concentration for the mock-infected CEM cells. The experiment is classed as functional. The conditions noted are these: Homo sapiens. An outline of the steps:
(§1)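 XTT cytoprotection assay in CEM-SS cells infected with HIV-1 RF, with uninfected cultures for cytotoxicity, in presence of fetal calf serum. Data as percent of uninfected drug-free control. EC50 is 50% protection from cytopathicity; CC50 is 50% cell death in uninfected cells; TI = CC50/EC50. Triplicates on each of two sister plates, plate EC50s averaged. Confirmed by supernatant RT and p24.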

Experiment [1] has as its system CEM-SS. The experiment is described as follows: Inhibitory concentration for cytopathicity of HIV-1 RF in CEM-SS cells; NA means there was no observed inhibition of HIV-1 cytopathicity up to the cytotoxic concentration in uninfected cells. The experiment is classed as functional, cell-based. An outline of the steps: as §1
(In general: Cytopathic effects are the visible damage that an infection or toxin causes in cultured cells.)

Experiment [2] concerns the target Human immunodeficiency virus type 1 reverse transcriptase (Human immunodeficiency virus 1, UniProt Q72547). In words: Inhibitory activity against human immunodeficiency virus (HIV) - 1 reverse transcriptase with rCdG as the template primer. An outline of the steps:
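Reactions stopped with ice-cold 10% trichloroacetate, filtered through GF/C membrane, washed with ethanol, radiolabel counted by Cerenkov counting. AZTTP and nevirapine as positive controls; IC50 reported.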

Experiment [3] concerns CEM-SS. The experiment is described as follows: Inhibitory concentration for cytopathicity of HIV-1 in CEM-SS cells. The experiment is classed as functional, cell-based. The note with it: Homo sapiens. In short, it runs like this:
as §1

In experiment [4] the test system is CEM-SS. In words: The compound is evaluated for the therapeutic index, which is the CC50 divided by the EC50. The experiment is classed as functional. In short, it runs like this: as §1

The structures appear in SMILES notation.

The term CC50 denotes the concentration that lowers cell viability or growth by half. By EC50 is commonly meant the concentration giving half of the maximal effect. A low value points to an effect from little substance. Broadly, the IC50 is the concentration at which inhibition is half-maximal. The low end stands for inhibition by little substance, the high end for a need for much substance. As for `C=C(c1cc(Br)c(OC)c(C(=O)OC)c1)c1cc(Br)c(OC)c(C(=O)OC)c1`, the CC50 in the experiment with CCRF-CEM was determined as 316 µM. Further, the EC50 result in the experiment with CEM-SS [1] is recorded as “Not Active”. In addition, the half-maximal inhibitory concentration (IC50) in experiment [2] was greater than 100 µM.

In the experiment on CCRF-CEM, `COc1c(Cl)cc(C(=CCCCC(=O)O)c2cc(Cl)c(OC)c(C(=O)O)c2)cc1C(=O)O` registered a CC50 greater than 316 µM. Further, the half-maximal effective concentration (EC50) in the experiment on CEM-SS [3] is 180 µM. For the same compound, the concentration for half-maximal inhibition (IC50) in experiment [2] was greater than 100 µM. Besides, in the experiment with CEM-SS [4], the TI is 1.7.

`COC(=O)c1cc(C(=CC(=O)O)c2cc(Cl)c(OC)c(C(=O)OC)c2)cc(Cl)c1OC` had a CC50 with CCRF-CEM of 48 µM. The half-maximal effective concentration (EC50) result in the experiment with CEM-SS [1] is “Not Active”. The compound also gave an IC50 in experiment [2] greater than 100 µM.

`CCCCCC=C(c1cc(I)c(OC)c(C(=O)OC)c1)c1cc(I)c(OC)c(C(=O)OC)c1` had a CC50 in the experiment with CCRF-CEM greater than 316 µM. For the same compound, the EC50 entry in the experiment with CEM-SS [1] is “Not Active”. Besides, the half-inhibitory concentration (IC50) in experiment [2] is 11 µM.

In turn, `COC(=O)c1cc(C(=CCCN)c2cc(Cl)c(OC)c(C(=O)OC)c2)cc(Cl)c1OC` displayed a half-maximal cytotoxic concentration (CC50) with CCRF-CEM of 15 µM. Further, in the experiment with CEM-SS [1], the 50% effective concentration (EC50) entry is “Not Active”. The IC50 in experiment [2] came to 63 µM.

Consider `COC(=O)c1cc(C(=CCCO)c2cc(Cl)c(OC)c(C(=O)OC)c2)cc(Cl)c1OC`, for which the CC50 in the experiment on CCRF-CEM turned out to be 16.8 µM. In the experiment on CEM-SS [3], this compound came in with an EC50 of 8.6 µM. In experiment [2], the IC50 was greater than 100 µM. In the experiment on CEM-SS [4], this compound gave a TI of 2.

Consider `CCCCCC=C(c1ccc(OC)c(C(=O)OC)c1)c1ccc(OC)c(C(=O)OC)c1`, for which, in the experiment on CCRF-CEM, it took 14 µM to reach half-maximal cytotoxicity (CC50). In the experiment on CEM-SS [1], the half-maximal effective concentration (EC50) entry is “Not Active”. In experiment [2], this compound registered a 50% inhibitory concentration (IC50) of 3.2 µM.

In the experiment with CCRF-CEM, `COC=C(c1cc(Br)c(OC)c(C(=O)OC)c1)c1cc(Br)c(OC)c(C(=O)OC)c1` registered a CC50 of 22 µM. Besides, the 50% effective concentration (EC50) result in the experiment with CEM-SS [1] is listed as “Not Active”. Also, the concentration for half-maximal inhibition (IC50) in experiment [2] is greater than 100 µM.

Turning to `COC(=O)c1cc(C(=CC(=O)OC(C)(C)C)c2cc(Cl)c(OC)c(C(=O)OC)c2)cc(Cl)c1OC`, the CC50 in the experiment with CCRF-CEM was greater than 100 µM. Also, the EC50 result in the experiment with CEM-SS [1] is listed as “Not Active”. The compound also registered a half-maximal inhibitory concentration (IC50) in experiment [2] greater than 100 µM.

In the experiment with CCRF-CEM, `CC1(C)OC(=O)c2cc(C(=CCCBr)c3cc(Cl)c4c(c3)C(=O)OC(C)(C)O4)cc(Cl)c2O1` displayed a CC50 of 176 µM. In the experiment on CEM-SS [1], the EC50 entry was “Not Active”. The compound also showed an IC50 in experiment [2] greater than 100 µM.

For `CCCCCC1OC1(c1cc(Br)c(OC)c(C(=O)OC)c1)c1cc(Br)c(OC)c(C(=O)OC)c1` (stereo not drawn), the cytotoxic concentration (CC50) in the experiment on CCRF-CEM was greater than 100 µM. Further, in the experiment with CEM-SS [1], the EC50 result is given as “Not Active”. In addition, the IC50 in experiment [2] was 5.6 µM.

In the experiment with CCRF-CEM, `COC(=O)c1cc(C(=CCCCCO)c2cc(Cl)c(OC)c(C(=O)OC)c2)cc(Cl)c1OC` showed a CC50 of 10.2 µM. For the same compound, the concentration for a half-maximal effect (EC50) entry in the experiment with CEM-SS [1] was “Not Active”.

Turning to `COC(=O)C=C(c1cc(Cl)c(OC)c(C(=O)OC)c1)c1cc(Cl)c(OC)c(C(=O)OC)c1`, the CC50 in the experiment with CCRF-CEM amounted to 25 µM. For the same compound, the half-maximal effective concentration (EC50) entry with CEM-SS [1] is on record as “Not Active”. The compound further came in with an IC50 in experiment [2] of 16 µM.

`COC(=O)c1cc(C(=CCCOS(C)(=O)=O)c2cc(Cl)c(OC)c(C(=O)OC)c2)cc(Cl)c1OC` returned a cytotoxic concentration (CC50) with CCRF-CEM of 6.9 µM. The EC50 entry in the experiment on CEM-SS [1] is recorded as “Not Active”. The same compound showed a 50% inhibitory concentration (IC50) in experiment [2] of 96 µM.

Regarding `CC=C(c1cc(Br)c(OC)c(C(=O)OC)c1)c1cc(Br)c(OC)c(C(=O)OC)c1`, in the experiment on CCRF-CEM, the cytotoxic concentration (CC50) is 10 µM. Besides, in the experiment with CEM-SS [1], the EC50 result was “Not Active”. Besides, the midpoint of inhibition in experiment [2], the IC50, lay at 26 µM.

In turn, `COC(=O)c1cc(C(=CCCCC(=O)O)c2cc(Cl)c(OC)c(C(=O)OC)c2)cc(Cl)c1OC` displayed a half-maximal cytotoxic concentration (CC50) in the experiment with CCRF-CEM of 100 µM. In the experiment on CEM-SS [1], the EC50 result is recorded as “Not Active”. The same compound displayed an IC50 in experiment [2] greater than 100 µM.

Turning to `CC1(C)OC(=O)c2cc(C(=CCCO)c3cc(Cl)c4c(c3)C(=O)OC(C)(C)O4)cc(Cl)c2O1`, it took 18.8 µM to reach half-maximal cytotoxicity in the experiment on CCRF-CEM (CC50). Further, the EC50 result in the experiment with CEM-SS [1] is on record as “Not Active”. This compound also displayed an IC50 in experiment [2] greater than 100 µM.

Regarding `COC(=O)c1cc(C(=CCCN=[N+]=[N-])c2cc(Br)c(OC)c(C(=O)OC)c2)cc(Br)c1OC`, the cytotoxic concentration (CC50) with CCRF-CEM was greater than 316 µM. Also, the response in the experiment on CEM-SS [3] was half-maximal at 1.1 µM (EC50). In experiment [2], this compound gave a half-maximal inhibitory concentration (IC50) of 94 µM. Besides, the TI with CEM-SS [4] was greater than 278.

The compound `COC(=O)c1cc(C(=CCCO)c2cc(Br)c(OC)c(C(=O)OC)c2)cc(Br)c1OC` came in with a CC50 in the experiment with CCRF-CEM greater than 316 µM. This compound yielded a 50% effective concentration (EC50) in the experiment with CEM-SS [3] of 6 µM. Further, the IC50 in experiment [2] came to 31.6 µM. In the experiment on CEM-SS [4], this compound returned a TI greater than 52.

In the experiment with CCRF-CEM, `COc1c(Cl)cc(C(=CCC(=O)O)c2cc(Cl)c(OC)c(C(=O)O)c2)cc1C(=O)O` came in with a cytotoxic concentration (CC50) greater than 316 µM. For the same compound, the EC50 result in the experiment with CEM-SS [1] was “Not Active”. In experiment [2], this compound gave an IC50 greater than 100 µM.

Values taken from ChEMBL document CHEMBL1131244, “New alkenyldiarylmethanes with enhanced potencies as anti-HIV agents which act as non-nucleoside reverse transcriptase inhibitors” (J Med Chem, 1998).
